The values below come from article PMC2720252 (Regenerative medicine, 2009).

Series [1] concerns wounded skin of neonatal mice. Nature of the series: Detection and distribution of peptide in wounded skin. The format is in vivo, mouse. Conditions: whole-mount skin, 60 μM, 2 h postwounding, streptavidin (Alexa 594) confocal.
The test system of series [2] is 5 mm excisional wounds on adult CD-1 mice. Nature of the series: Full-thickness 5 mm excisional wound closure in adult mice. The format is in vivo, mouse. The procedure, abridged:
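Adult CD-1 mice received 5 mm full-thickness excisional wounds treated with 20% pluronic gel alone (n = 102) or with 60 μM peptide (n = 95). Gel was applied at wounding and again 24 h later. Wounds were imaged under anaesthesia at 1, 4, 7 and 10 days, and area was measured blind to treatment. There were nine independent experiments with 8–16 animals per group. Analysis used t-test with Bonferroni correction.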

The test system is the same in series [3]. The format is in vivo, mouse. The conditions noted are these: two blinded observers, vs vehicle. The method, boiled down: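 Adult CD-1 mice received full-thickness 5 mm excisional wounds, treated immediately and again at 24 h with 20% pluronic gel with or without 60 μM peptide. Wound images were scored 0–5 by two observers blind to treatment. Redness/swelling was scored at 24 h and 4 days, and appearance/scarring (discoloration, smoothness) at 7 and 10 days. Each wound's score was the mean of both observers. Data came from nine experiments.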

Series [4] relates to neutrophils at 2 mm excisional wounds on neonatal mice. Nature of the series: Whole-mount myeloperoxidase neutrophil density assay in neonatal wounds. The conditions noted are these: 48 h postwounding. The format is in vivo, mouse. The procedure, abridged: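 Two-day-old pups were sedated by hypothermia and given bilateral 2 mm punch wounds at least 1 cm apart; one wound per mouse received 60 μM peptide and the other vehicle. For the 48 h harvest, treatment was repeated at 24 h. Myeloperoxidase-positive cells were grid-counted blind. Analysis used Wilcoxon matched-pairs test.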

Series [5] relates to neutrophils at adult mouse excisional skin injuries. Briefly: Neutrophil counts in H&E sections of adult excisional wounds. The format is in vivo. Conditions: 24 h and 4 days, three treatment and three control wounds, p < 0.01-0.001.
The test system of series [6] is healed excisional wounds of adult mice. Briefly: Tensile testing to failure of skin strips with healed wounds. The format is in vivo, mouse. The conditions noted are these: 3 months postwounding.
A further series deals with Cx43. Briefly: Quantitative immunolabeling of Cx43 and ZO-1 in wound epidermis. The format is in vivo. The conditions noted are these: adult mouse wound epidermis, 24 h. The method, boiled down: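 Paired peptide-treated and control wounds were taken from the same five adult mice. Peptide was given at 60 μM in 20% pluronic gel. Sections taken 24 h after injury were labelled with Cx43 and ZO-1 antibodies plus DAPI and imaged by laser scanning confocal microscopy. Epidermal Cx43 particle size, numerical density and total immunolabelled area were quantified.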

Series [7] deals with second PDZ domain (PDZ2) of zonula occludens (ZO)-1. The conditions noted are these: cited from earlier work.
The subject of series [8] is Cx43-expressing HeLa cells. The conditions noted are these: cited from earlier work.
[9] abbreviates: adult mice, 5 mm excisional wound, 10-day time course, vs controls.

As to RQPKIWFPNRRKPWKKRPRPDDLEI [ACT1], the “spread of peptide in tissue after application to wound” value in series [1] was “could be observed in tissues surrounding the wound edges”. Besides, in [2] (setting [9]), the “healed appearance (qualitative)” value is recorded as “less discolored appearance”; the “swelling / inflammation of wound (qualitative)” value is “less swollen and inflamed”. In [2] (nine independent experiments, 8-16 animals per group), the “experiments with significantly accelerated closure rate” value is on record as “eight of the nine experiments”. Besides, the “scarring/overall appearance score (0-5)” value in series [3] (7 and 10 days postwounding) is recorded as “significantly improved”. The “wound redness score (0-5)” value in series [3] (24 h and 4 days postwounding) is given as “significantly decreased”. The “localisation of neutrophils at wound” value in series [4] is reported as “frequently sequestered in blood vessels”. Besides, the neutrophil density entry in series [5] is “significant decreases”. For the same sequence, in [6], the “overall appearance of healed wounds” value was “improvement in overall appearance of the healed wounds is maintained”. For the same sequence, in the series on Cx43, the “apically localized ZO-1 staining proximal to wound edge” value was “reduction appeared to be more pronounced”. In addition, in the series with Cx43 (paired wounds on five mice), the “average size of Cx43 particles (GJs)” value is given as “significant (p < 0.05) overall increase” and the “numerical density of Cx43 particles” value is “significantly (p < 0.05) reduced”. Also, the “effect on Cx43-ZO-1 interaction” value in [7] was “competitively inhibiting the interaction of endogenous Cx43 molecules with ZO-1”. For the same sequence, in series [8] (Cx43-expressing HeLa cells), the “Cx43 distribution and levels” value is reported as “redistribution of Cx43 from a detergent-soluble to an insoluble fraction without causing changes in overall levels of the protein”; the “GJ aggregate size and number” value is “increase in the size and decrease in the number of GJ aggregates”. Moreover, the “subcellular targeting of peptide” value in series [8] (HeLa cells) is given as “Cytoplasmic targeting”.
